Test results taken from ChEMBL document CHEMBL1140895, “Synthesis of antisense oligonucleotides containing 2'-O-psoralenylmethoxyalkyl adenosine for photodynamic regulation of point mutations in RNA” (Bioorg Med Chem, 2009).
Activity calls are given as the source filed them. The calls are words filed in the database; no cut-off is given here.

How the values were obtained:
[1] = Binding affinity to oligoribonucleotide ORN-U assessed as thermal stability by UV melting study
Outline: (§1)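 Duplex melting curves were recorded by UV absorbance with temperature ramped at 1.0 °C/min. Each oligonucleotide was at 2.0 µM in 100 mM phosphate buffer (pH 7.0) containing 0.1 M NaCl.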

[2] = Binding affinity to oligoribonucleotide ORN-G assessed as thermal stability by UV melting study; outline: as §1
[3] = Binding affinity to oligoribonucleotide ORN-U assessed as photo cross linking activity by reversed phase HPLC
Outline: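 Equimolar 2′-Ps-oligo and ORN (2.0 µM each) were denatured at 85 °C for 5 min and slowly cooled to 37 °C in 100 mM sodium phosphate (pH 7.0) with 0.1 M NaCl. Samples were irradiated with UVA (365 nm transilluminator, 1.6 mW/cm²) and analysed by C18 reversed-phase HPLC (TEAA pH 7.0/acetonitrile gradient, 40 °C oven) to follow intact ORN and cross-linked product.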

[4] = Binding affinity to oligoribonucleotide ORN-U assessed as formation of stable A form like duplex with ORN-U by UV spectroscopy
[5] = Binding affinity to oligoribonucleotide ORN-U assessed as intercalation by fluorescence spectroscopy
[6] = Binding affinity to oligoribonucleotide ORN-U assessed as photo-cross-linking efficiency with ORN-U after UVA irradiation of 1 min by time course photo cross linking study
[7] = Binding affinity to oligoribonucleotide ORN-G assessed as photo-cross-linking efficiency with ORN-G after UVA irradiation of 1 min by time course photo cross linking study
[8] = Binding affinity to oligoribonucleotide ORN-U assessed as photo-cross-linking efficiency with ORN-U after UVA irradiation of 120 min by time course photo cross linking study

SMILES	Tm [1]	Tm [2]	Activity [3]	Activity [4]	Activity [5]	photo-cross-linking efficiency [6]	photo-cross-linking efficiency [7]	Activity [8]
Cc1oc2c(C)c3oc(=O)cc(C)c3cc2c1COCCO[C@@H]1[C@H](OP(=O)(O)OC[C@H]2O[C@@H](n3ccc(N)nc3=O)C[C@@H]2OP(=O)(O)OC[C@H]2O[C@@H](n3cnc4c(N)ncnc43)C[C@@H]2OP(=O)(O)OC[C@H]2O[C@@H](n3cnc4c(=O)[nH]c(N)nc43)C[C@@H]2OP(=O)(O)OC[C@H]2O[C@@H](n3ccc(N)nc3=O)C[C@@H]2OP(=O)(O)OC[C@H]2O[C@@H](n3cc(C)c(=O)[nH]c3=O)C[C@@H]2OP(=O)(O)OC[C@H]2O[C@@H](n3ccc(N)nc3=O)C[C@@H]2OP(=O)(O)OC[C@H]2O[C@@H](n3ccc(N)nc3=O)C[C@@H]2O)[C@@H](COP(=O)(O)O[C@H]2C[C@H](n3cnc4c(N)ncnc43)O[C@@H]2COP(=O)(O)O[C@H]2C[C@H](n3ccc(N)nc3=O)O[C@@H]2COP(=O)(O)O[C@H]2C[C@H](n3ccc(N)nc3=O)O[C@@H]2COP(=O)(O)O[C@H]2C[C@H](n3cnc4c(=O)[nH]c(N)nc43)O[C@@H]2COP(=O)(O)O[C@H]2C[C@H](n3ccc(N)nc3=O)O[C@@H]2COP(=O)(O)O[C@H]2C[C@H](n3cnc4c(N)ncnc43)O[C@@H]2COP(=O)(O)O[C@H]2C[C@H](n3cc(C)c(=O)[nH]c3=O)O[C@@H]2CO)O[C@H]1n1cnc2c(N)ncnc21	63.1 °C	59.1 °C	Active	Active	Active	75%	7%	–
Cc1oc2c(C)c3oc(=O)cc(C)c3cc2c1CO[C@@H]1[C@H](OP(=O)(O)OC[C@H]2O[C@@H](n3ccc(N)nc3=O)C[C@@H]2OP(=O)(O)OC[C@H]2O[C@@H](n3cnc4c(N)ncnc43)C[C@@H]2OP(=O)(O)OC[C@H]2O[C@@H](n3cnc4c(=O)[nH]c(N)nc43)C[C@@H]2OP(=O)(O)OC[C@H]2O[C@@H](n3ccc(N)nc3=O)C[C@@H]2OP(=O)(O)OC[C@H]2O[C@@H](n3cc(C)c(=O)[nH]c3=O)C[C@@H]2OP(=O)(O)OC[C@H]2O[C@@H](n3ccc(N)nc3=O)C[C@@H]2OP(=O)(O)OC[C@H]2O[C@@H](n3ccc(N)nc3=O)C[C@@H]2O)[C@@H](COP(=O)(O)O[C@H]2C[C@H](n3cnc4c(N)ncnc43)O[C@@H]2COP(=O)(O)O[C@H]2C[C@H](n3ccc(N)nc3=O)O[C@@H]2COP(=O)(O)O[C@H]2C[C@H](n3ccc(N)nc3=O)O[C@@H]2COP(=O)(O)O[C@H]2C[C@H](n3cnc4c(=O)[nH]c(N)nc43)O[C@@H]2COP(=O)(O)O[C@H]2C[C@H](n3ccc(N)nc3=O)O[C@@H]2COP(=O)(O)O[C@H]2C[C@H](n3cnc4c(N)ncnc43)O[C@@H]2COP(=O)(O)O[C@H]2C[C@H](n3cc(C)c(=O)[nH]c3=O)O[C@@H]2CO)O[C@H]1n1cnc2c(N)ncnc21	–	–	–	–	–	3%	–	35%
Cc1oc2c(C)c3oc(=O)cc(C)c3cc2c1COCCCO[C@@H]1[C@H](OP(=O)(O)OC[C@H]2O[C@@H](n3ccc(N)nc3=O)C[C@@H]2OP(=O)(O)OC[C@H]2O[C@@H](n3cnc4c(N)ncnc43)C[C@@H]2OP(=O)(O)OC[C@H]2O[C@@H](n3cnc4c(=O)[nH]c(N)nc43)C[C@@H]2OP(=O)(O)OC[C@H]2O[C@@H](n3ccc(N)nc3=O)C[C@@H]2OP(=O)(O)OC[C@H]2O[C@@H](n3cc(C)c(=O)[nH]c3=O)C[C@@H]2OP(=O)(O)OC[C@H]2O[C@@H](n3ccc(N)nc3=O)C[C@@H]2OP(=O)(O)OC[C@H]2O[C@@H](n3ccc(N)nc3=O)C[C@@H]2O)[C@@H](COP(=O)(O)O[C@H]2C[C@H](n3cnc4c(N)ncnc43)O[C@@H]2COP(=O)(O)O[C@H]2C[C@H](n3ccc(N)nc3=O)O[C@@H]2COP(=O)(O)O[C@H]2C[C@H](n3ccc(N)nc3=O)O[C@@H]2COP(=O)(O)O[C@H]2C[C@H](n3cnc4c(=O)[nH]c(N)nc43)O[C@@H]2COP(=O)(O)O[C@H]2C[C@H](n3ccc(N)nc3=O)O[C@@H]2COP(=O)(O)O[C@H]2C[C@H](n3cnc4c(N)ncnc43)O[C@@H]2COP(=O)(O)O[C@H]2C[C@H](n3cc(C)c(=O)[nH]c3=O)O[C@@H]2CO)O[C@H]1n1cnc2c(N)ncnc21	62.7 °C	58.8 °C	Active	Active	Active	50%	9%	–
Cc1cn([C@H]2C[C@H](OP(=O)(O)OC[C@H]3O[C@@H](n4cnc5c(N)ncnc54)C[C@@H]3OP(=O)(O)OC[C@H]3O[C@@H](n4ccc(N)nc4=O)C[C@@H]3OP(=O)(O)OC[C@H]3O[C@@H](n4cnc5c(=O)[nH]c(N)nc54)C[C@@H]3OP(=O)(O)OC[C@H]3O[C@@H](n4ccc(N)nc4=O)C[C@@H]3OP(=O)(O)OC[C@H]3O[C@@H](n4ccc(N)nc4=O)C[C@@H]3OP(=O)(O)OC[C@H]3O[C@@H](n4cnc5c(N)ncnc54)C[C@@H]3OP(=O)(O)OC[C@H]3O[C@@H](n4cnc5c(N)ncnc54)C[C@@H]3OP(=O)(O)OC[C@H]3O[C@@H](n4ccc(N)nc4=O)C[C@@H]3OP(=O)(O)OC[C@H]3O[C@@H](n4cnc5c(N)ncnc54)C[C@@H]3OP(=O)(O)OC[C@H]3O[C@@H](n4cnc5c(=O)[nH]c(N)nc54)C[C@@H]3OP(=O)(O)OC[C@H]3O[C@@H](n4ccc(N)nc4=O)C[C@@H]3OP(=O)(O)OC[C@H]3O[C@@H](n4cc(C)c(=O)[nH]c4=O)C[C@@H]3OP(=O)(O)OC[C@H]3O[C@@H](n4ccc(N)nc4=O)C[C@@H]3OP(=O)(O)OC[C@H]3O[C@@H](n4ccc(N)nc4=O)C[C@@H]3O)[C@@H](CO)O2)c(=O)[nH]c1=O	67.3 °C	58.9 °C	–	–	–	–	–	–
Cc1oc2c(C)c3oc(=O)cc(C)c3cc2c1COCCCCO[C@@H]1[C@H](OP(=O)(O)OC[C@H]2O[C@@H](n3ccc(N)nc3=O)C[C@@H]2OP(=O)(O)OC[C@H]2O[C@@H](n3cnc4c(N)ncnc43)C[C@@H]2OP(=O)(O)OC[C@H]2O[C@@H](n3cnc4c(=O)[nH]c(N)nc43)C[C@@H]2OP(=O)(O)OC[C@H]2O[C@@H](n3ccc(N)nc3=O)C[C@@H]2OP(=O)(O)OC[C@H]2O[C@@H](n3cc(C)c(=O)[nH]c3=O)C[C@@H]2OP(=O)(O)OC[C@H]2O[C@@H](n3ccc(N)nc3=O)C[C@@H]2OP(=O)(O)OC[C@H]2O[C@@H](n3ccc(N)nc3=O)C[C@@H]2O)[C@@H](COP(=O)(O)O[C@H]2C[C@H](n3cnc4c(N)ncnc43)O[C@@H]2COP(=O)(O)O[C@H]2C[C@H](n3ccc(N)nc3=O)O[C@@H]2COP(=O)(O)O[C@H]2C[C@H](n3ccc(N)nc3=O)O[C@@H]2COP(=O)(O)O[C@H]2C[C@H](n3cnc4c(=O)[nH]c(N)nc43)O[C@@H]2COP(=O)(O)O[C@H]2C[C@H](n3ccc(N)nc3=O)O[C@@H]2COP(=O)(O)O[C@H]2C[C@H](n3cnc4c(N)ncnc43)O[C@@H]2COP(=O)(O)O[C@H]2C[C@H](n3cc(C)c(=O)[nH]c3=O)O[C@@H]2CO)O[C@H]1n1cnc2c(N)ncnc21	64 °C	60.2 °C	–	Active	Active	–	–	–
